Measurements: ChEMBL document CHEMBL3600382, “A-ring substituted 17β-arylsulfonamides of 17β-aminoestra-1,3,5(10)-trien-3-ol as highly potent reversible inhibitors of steroid sulfatase” (Bioorg Med Chem, 2015)

What follows are molecules tested against T1, Steryl-sulfatase (Homo sapiens, UniProt P08842) (assay: Inhibition of STS (unknown origin) using 4-MUS as substrate measured over 10 mins by fluorescence assay).
T1 sequence (P08842 whole entry): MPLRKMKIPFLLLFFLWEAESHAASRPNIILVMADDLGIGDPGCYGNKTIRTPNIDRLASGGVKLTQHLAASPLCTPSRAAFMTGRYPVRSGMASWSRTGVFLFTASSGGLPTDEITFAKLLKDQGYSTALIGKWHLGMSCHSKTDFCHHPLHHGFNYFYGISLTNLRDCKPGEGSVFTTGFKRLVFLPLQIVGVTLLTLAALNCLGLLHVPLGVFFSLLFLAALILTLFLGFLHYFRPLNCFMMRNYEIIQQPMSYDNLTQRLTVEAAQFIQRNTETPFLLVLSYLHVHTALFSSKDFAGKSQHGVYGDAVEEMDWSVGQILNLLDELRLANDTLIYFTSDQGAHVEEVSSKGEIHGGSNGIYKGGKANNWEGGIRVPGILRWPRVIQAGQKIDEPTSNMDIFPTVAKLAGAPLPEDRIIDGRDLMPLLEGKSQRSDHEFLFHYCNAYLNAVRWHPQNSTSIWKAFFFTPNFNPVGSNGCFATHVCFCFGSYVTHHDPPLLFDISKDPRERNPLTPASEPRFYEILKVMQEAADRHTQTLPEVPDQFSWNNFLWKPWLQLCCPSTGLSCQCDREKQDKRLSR
In short: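 Purified STS (10 nM final) in 0.1 M Tris-HCl pH 7.0 containing Triton X-100, 4-MUS 200 µM final, and inhibitor at eleven concentrations (5 nM–5 µM). Ex 360/em 460 fluorescence read over 10 min at 24 °C, in quadruplicate, with no-enzyme controls. Vi/V0 from initial rates fit to a slope-factor equation. For tight binders, Ki app is the y-intercept of IC50 vs [E] (10–80 nM).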

IC50 | Structure (SMILES)
8 nM | CC(C)(C)c1ccc(S(=O)(=O)N[C@H]2CC[C@H]3[C@@H]4CCc5c(ccc(O)c5[N+](=O)[O-])[C@H]4CC[C@]23C)cc1
81 nM | CC(C)(C)c1ccc(S(=O)(=O)N[C@H]2CC[C@H]3[C@@H]4CCc5cc(O)c([N+](=O)[O-])cc5[C@H]4CC[C@]23C)cc1
